The compounds below were run against NAD-dependent histone deacetylase SIR2 (Saccharomyces cerevisiae S288c) (UniProt P06700) (assay: Inhibition of yeast TEL::-URA3 Sir2 assessed as growth inhibition of yeast at 50 uM after 24 to 48 hrs).
In short: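 Yeast cell-based reporter silencing screen for Sir2, the yeast homologue of SIRT1. Strain TEL::URA3 (MATα ura3-52 lys2-801 ade2-101 trpΔ63 his3Δ200 leu2-Δ1 TEL adh4::URA3) carries URA3 inserted at a telomeric locus, where Sir2 silences it. Inhibition was scored as inhibition of growth of this strain in the presence of 5-fluoroorotic acid. Compounds were tested at 50 µM, with splitomicin as the reference inhibitor.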

NAD-dependent histone deacetylase SIR2 (Saccharomyces cerevisiae S288c), sequence (P06700 whole entry): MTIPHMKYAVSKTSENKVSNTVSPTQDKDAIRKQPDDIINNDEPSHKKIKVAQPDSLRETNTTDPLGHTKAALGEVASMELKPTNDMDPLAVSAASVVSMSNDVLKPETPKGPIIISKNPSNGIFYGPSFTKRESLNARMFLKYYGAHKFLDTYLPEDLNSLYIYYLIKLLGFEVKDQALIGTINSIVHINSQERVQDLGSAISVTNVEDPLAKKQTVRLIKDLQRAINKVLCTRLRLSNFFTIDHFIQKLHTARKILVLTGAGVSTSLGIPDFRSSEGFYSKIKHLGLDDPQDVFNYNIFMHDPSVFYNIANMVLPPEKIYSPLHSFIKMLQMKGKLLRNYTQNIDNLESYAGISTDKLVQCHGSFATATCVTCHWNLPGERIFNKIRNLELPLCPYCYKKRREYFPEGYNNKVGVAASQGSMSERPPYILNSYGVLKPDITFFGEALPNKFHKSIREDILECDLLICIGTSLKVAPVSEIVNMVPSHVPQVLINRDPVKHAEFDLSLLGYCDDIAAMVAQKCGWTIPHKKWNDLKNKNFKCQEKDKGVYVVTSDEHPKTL

| Compound | inhibition |
| --- | --- |
| CC1(C)CC(=O)C2=C(C1)N(c1ccc(Br)cc1)C1=C(C(=O)CC(C)(C)C1)C2c1ccc2ccccc2c1 | 10.6% |
| CC1(C)CC(=O)C2=C(C1)N(c1ccc(I)cc1)C1=C(C(=O)CC(C)(C)C1)C2c1cccc(O)c1 | 41.1% |
| CC1(C)CC(=O)C2=C(C1)N(c1ccc(Cl)cc1)C1=C(C(=O)CC(C)(C)C1)C2c1cccc([N+](=O)[O-])c1 | 29.2% |
| CC1(C)CC(=O)C2=C(C1)N(c1ccc(F)cc1)C1=C(C(=O)CC(C)(C)C1)C2c1cccc(O)c1 | 33.5% |
| CC1(C)CC(=O)C2=C(C1)N(c1ccc(C#N)cc1)C1=C(C(=O)CC(C)(C)C1)C2c1cccc(O)c1 | 17.9% |
| CC1(C)CC(=O)C2=C(C1)N(c1ccc(Br)cc1)C1=C(C(=O)CC(C)(C)C1)C2c1cccc(O)c1 | 32.5% |
| CC(=O)c1ccc(N2C3=C(C(=O)CC(C)(C)C3)C(c3cccc(O)c3)C3=C2CC(C)(C)CC3=O)cc1 | 12.8% |
| CCOC(=O)c1c(N2C3=C(C(=O)CC(C)(C)C3)C(c3cccs3)C3=C2CC(C)(C)CC3=O)sc2c1CCCC2 | 16.2% |
| CC1(C)CC(=O)C2=C(C1)N(c1ccccc1)C1=C(C(=O)CC(C)(C)C1)C2c1ccccc1O | 15.6% |
| CC1(C)CC(=O)C2=C(C1)N(c1ccc(C(F)(F)F)cc1)C1=C(C(=O)CC(C)(C)C1)C2c1cccc(O)c1 | 28.5% |
| CC1(C)CC(=O)C2=C(C1)N(c1ccc(I)cc1)C1=C(C(=O)CC(C)(C)C1)C2c1cccs1 | 13% |
| CC1(C)CC(=O)C2=C(C1)N(c1ccccc1I)C1=C(C(=O)CC(C)(C)C1)C2c1cccc(O)c1 | 23.7% |
| CC1(C)CC(=O)C2=C(C1)N(c1ccc(I)cc1)C1=C(C(=O)CC(C)(C)C1)C2c1cccc([N+](=O)[O-])c1 | 35.2% |
| CC1(C)CC(=O)C2=C(C1)N(c1ccc(F)cc1)C1=C(C(=O)CC(C)(C)C1)C2c1cccc(F)c1 | 28.4% |
| Cc1ccc(N2C3=C(C(=O)CC(C)(C)C3)C(c3cccc(O)c3)C3=C2CC(C)(C)CC3=O)cc1 | 30.2% |

From ChEMBL document CHEMBL2331242, “Amberlite IR-120H catalyzed MCR: design, synthesis and crystal structure analysis of 1,8-dioxodecahydroacridines as potential inhibitors of sirtuins” (Bioorg Med Chem Lett, 2013)
